From ChEMBL document CHEMBL4689842, “EUbOPEN Chemogenomics Library wave 1” (2021)

Test system: HEK-293T
Assay: Multiplex assay against HEK293T;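 for Population Tubulin-Different-Phenotype (%): share of the cells with healthy nuclei that show this phenotype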
Assay type: toxicity, cell-based
Conditions: human
Method in brief: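 Imaging took place on a CQ1 microscope at 37°C and 5% CO2 once compound had been added to live cells stained at seeding with Hoechst33342, BioTracker Green Microtubule Cytoskeleton Dye, MitoTracker Red and Annexin V Alexa Fluor 680. CellPathfinder machine-learning gating classed cells as Hoechst high-intensity objects or normal cells, classed normal cells as having healthy, pyknosed or fragmented nuclei, and classed pyknosed cells as mitotic or apoptotic. Tubulin, mitochondrial-mass and membrane-permeability phenotypes are per cents of the healthy-nucleus cells.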

[1] = 12 h, 1 µM, compound concentration 1 uM, replicate 1
[2] = 12 h, 1 µM, compound concentration 1 uM, replicate 2
[3] = 12 h, 10 µM, compound concentration 10 uM, replicate 1
[4] = 12 h, 10 µM, compound concentration 10 uM, replicate 2
[5] = 24 h, 1 µM, compound concentration 1 uM, replicate 1
[6] = 24 h, 1 µM, compound concentration 1 uM, replicate 2
[7] = 24 h, 10 µM, compound concentration 10 uM, replicate 1
[8] = 24 h, 10 µM, compound concentration 10 uM, replicate 2
[9] = 48 h, 1 µM, compound concentration 1 uM, replicate 1
[10] = 48 h, 1 µM, compound concentration 1 uM, replicate 2
[11] = 48 h, 10 µM, compound concentration 10 uM, replicate 1
[12] = 48 h, 10 µM, compound concentration 10 uM, replicate 2

## COc1cc(N2CCN(C)CC2)ccc1Nc1ncc2c(n1)N(C)c1ccccc1C(=O)N2C
[1]
  Population Apoptotic (%): 46%
  Population Fragmented Nuclei (%): 8%
  Population Healthy Nuclei (%): 45%
  Population Hoechst High Intensity Objects (%): 6%
  Population Membrane Permeable-Phenotype (%): 1%
  Population Mitochondria Different-Phenotype (%): 90%
  Population Mitotic Cells (%): 53%
  Population Normal (%): 93%
  Population Pyknosed Nuclei (%): 45%
  Population Tubulin-Different-Phenotype (%): 40%
  Total Cell Count: 359
[2]
  Population Apoptotic (%): 18%
  Population Fragmented Nuclei (%): 3%
  Population Healthy Nuclei (%): 37%
  Population Hoechst High Intensity Objects (%): 3%
  Population Membrane Permeable-Phenotype (%): 6%
  Population Mitochondria Different-Phenotype (%): 42%
  Population Mitotic Cells (%): 82%
  Population Normal (%): 96%
  Population Pyknosed Nuclei (%): 58%
  Population Tubulin-Different-Phenotype (%): 23%
  Total Cell Count: 176
[3]
  Population Apoptotic (%): 62%
  Population Fragmented Nuclei (%): 12%
  Population Healthy Nuclei (%): 17%
  Population Hoechst High Intensity Objects (%): 13%
  Population Membrane Permeable-Phenotype (%): 23%
  Population Mitochondria Different-Phenotype (%): 92%
  Population Mitotic Cells (%): 37%
  Population Normal (%): 86%
  Population Pyknosed Nuclei (%): 70%
  Population Tubulin-Different-Phenotype (%): 84%
  Total Cell Count: 172
[4]
  Population Apoptotic (%): 58%
  Population Fragmented Nuclei (%): 8%
  Population Healthy Nuclei (%): 15%
  Population Hoechst High Intensity Objects (%): 6%
  Population Membrane Permeable-Phenotype (%): 7%
  Population Mitochondria Different-Phenotype (%): 96%
  Population Mitotic Cells (%): 41%
  Population Normal (%): 93%
  Population Pyknosed Nuclei (%): 76%
  Population Tubulin-Different-Phenotype (%): 100%
  Total Cell Count: 190
[5]
  Population Apoptotic (%): 38%
  Population Fragmented Nuclei (%): 4%
  Population Healthy Nuclei (%): 58%
  Population Hoechst High Intensity Objects (%): 6%
  Population Membrane Permeable-Phenotype (%): 1%
  Population Mitochondria Different-Phenotype (%): 75%
  Population Mitotic Cells (%): 61%
  Population Normal (%): 93%
  Population Pyknosed Nuclei (%): 37%
  Population Tubulin-Different-Phenotype (%): 26%
  Total Cell Count: 423
[6]
  Population Apoptotic (%): 9%
  Population Fragmented Nuclei (%): 5%
  Population Healthy Nuclei (%): 48%
  Population Hoechst High Intensity Objects (%): 2%
  Population Membrane Permeable-Phenotype (%): 7%
  Population Mitochondria Different-Phenotype (%): 40%
  Population Mitotic Cells (%): 90%
  Population Normal (%): 97%
  Population Pyknosed Nuclei (%): 45%
  Population Tubulin-Different-Phenotype (%): 22%
  Total Cell Count: 225
[7]
  Population Apoptotic (%): 69%
  Population Fragmented Nuclei (%): 9%
  Population Healthy Nuclei (%): 19%
  Population Hoechst High Intensity Objects (%): 10%
  Population Membrane Permeable-Phenotype (%): 13%
  Population Mitochondria Different-Phenotype (%): 96%
  Population Mitotic Cells (%): 30%
  Population Normal (%): 89%
  Population Pyknosed Nuclei (%): 71%
  Population Tubulin-Different-Phenotype (%): 93%
  Total Cell Count: 170
[8]
  Population Apoptotic (%): 76%
  Population Fragmented Nuclei (%): 7%
  Population Healthy Nuclei (%): 20%
  Population Hoechst High Intensity Objects (%): 5%
  Population Membrane Permeable-Phenotype (%): 2%
  Population Mitochondria Different-Phenotype (%): 94%
  Population Mitotic Cells (%): 23%
  Population Normal (%): 94%
  Population Pyknosed Nuclei (%): 72%
  Population Tubulin-Different-Phenotype (%): 97%
  Total Cell Count: 195
[9]
  Population Apoptotic (%): 36%
  Population Fragmented Nuclei (%): 8%
  Population Healthy Nuclei (%): 71%
  Population Hoechst High Intensity Objects (%): 8%
  Population Membrane Permeable-Phenotype (%): 1%
  Population Mitochondria Different-Phenotype (%): 23%
  Population Mitotic Cells (%): 63%
  Population Normal (%): 91%
  Population Pyknosed Nuclei (%): 19%
  Population Tubulin-Different-Phenotype (%): 11%
  Total Cell Count: 613
[10]
  Population Apoptotic (%): 18%
  Population Fragmented Nuclei (%): 6%
  Population Healthy Nuclei (%): 72%
  Population Hoechst High Intensity Objects (%): 2%
  Population Membrane Permeable-Phenotype (%): 6%
  Population Mitochondria Different-Phenotype (%): 7%
  Population Mitotic Cells (%): 81%
  Population Normal (%): 97%
  Population Pyknosed Nuclei (%): 20%
  Population Tubulin-Different-Phenotype (%): 16%
  Total Cell Count: 357
[11]
  Population Apoptotic (%): 69%
  Population Fragmented Nuclei (%): 16%
  Population Healthy Nuclei (%): 33%
  Population Hoechst High Intensity Objects (%): 15%
  Population Membrane Permeable-Phenotype (%): 3%
  Population Mitochondria Different-Phenotype (%): 100%
  Population Mitotic Cells (%): 30%
  Population Normal (%): 84%
  Population Pyknosed Nuclei (%): 49%
  Population Tubulin-Different-Phenotype (%): 91%
  Total Cell Count: 210
[12]
  Population Apoptotic (%): 70%
  Population Fragmented Nuclei (%): 11%
  Population Healthy Nuclei (%): 28%
  Population Hoechst High Intensity Objects (%): 10%
  Population Membrane Permeable-Phenotype (%): 1%
  Population Mitochondria Different-Phenotype (%): 96%
  Population Mitotic Cells (%): 29%
  Population Normal (%): 89%
  Population Pyknosed Nuclei (%): 59%
  Population Tubulin-Different-Phenotype (%): 94%
  Total Cell Count: 211
